The entries come from a sample that favours hits as a whole.
Dynein cargo inh: dynein cargo transport inhibition; z-score, hits read low; hit rate 0.47% among 220,000; 3617.4 mouse cells, GR-EGFP nuclear translocation imaging; test concentration mostly 20 µM; stimulated with dexamethasone, 1 µM; stronger effect = lower value;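 active = plate z-score of nuclear minus cytoplasmic receptor signal below a set negative limit, without overly bright fluorescence or cell loss, cut at about -3.5 in these data, passing the limit was not always enough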;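 note: z-score of nuclear minus cytoplasmic ring GR-EGFP intensity difference per well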
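Medium: Induction medium lacking tetracycline, stripped serum | Probe or stimulus: 1.0 µM final dexamethasone stimulus | Schedule: 48 h induction, then 1 h compound, then 30 min agonist, 37 °C | Signal: Automated 10x imaging of fixed Hoechst-stained cells | Evaluation: Per-cell GR-EGFP intensity, nucleus versus surrounding cytoplasmic ring, well-averaged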
UPR XBP1 act: adaptive UPR (XBP1) activation; CHO-XBP1 luciferase reporter, IRE1-XBP1 UPR activation, luminescence; percent of tunicamycin response, DMSO as zero; activation, % at 20 µM; hit rate 0.33% among 330,000; AID 463104;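 active = versus positive control, 20 µM dose yields 30% or more activation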;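 note: 100% = tunicamycin at 10 µg/mL and 0% = DMSO only wells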
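Signal: luciferase luminescence; Assay system: CHO-XBP1 luciferase reporter cells; Amount: one thousand reporter cells per well; Dosing: 20 µM single concentration, DMSO 1%; Benchmarks: high control tunicamycin 10 µg/mL final, low control DMSO vehicle only; Schedule: 6 h compound exposure at 37 °C, 5% CO2; Evaluation: percent activation relative to tunicamycin reference.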
pCIP destab: lowers stability of the mouse p/CIP coactivator protein; Q05BA5; F442A p/CIP-EGFP cells, EGFP fluorescence, 16 h; decrease of EGFP signal, % at 10 µM; hit rate 0.01% among 290,000; AID 1984;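 active = EGFP signal decrease of at least 30% at 10 µM or well 3 SD below plate mean, unless failing retest; inactive = the rest, including hits failing retest or dose response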
Target sequence (Q05BA5 1-1403): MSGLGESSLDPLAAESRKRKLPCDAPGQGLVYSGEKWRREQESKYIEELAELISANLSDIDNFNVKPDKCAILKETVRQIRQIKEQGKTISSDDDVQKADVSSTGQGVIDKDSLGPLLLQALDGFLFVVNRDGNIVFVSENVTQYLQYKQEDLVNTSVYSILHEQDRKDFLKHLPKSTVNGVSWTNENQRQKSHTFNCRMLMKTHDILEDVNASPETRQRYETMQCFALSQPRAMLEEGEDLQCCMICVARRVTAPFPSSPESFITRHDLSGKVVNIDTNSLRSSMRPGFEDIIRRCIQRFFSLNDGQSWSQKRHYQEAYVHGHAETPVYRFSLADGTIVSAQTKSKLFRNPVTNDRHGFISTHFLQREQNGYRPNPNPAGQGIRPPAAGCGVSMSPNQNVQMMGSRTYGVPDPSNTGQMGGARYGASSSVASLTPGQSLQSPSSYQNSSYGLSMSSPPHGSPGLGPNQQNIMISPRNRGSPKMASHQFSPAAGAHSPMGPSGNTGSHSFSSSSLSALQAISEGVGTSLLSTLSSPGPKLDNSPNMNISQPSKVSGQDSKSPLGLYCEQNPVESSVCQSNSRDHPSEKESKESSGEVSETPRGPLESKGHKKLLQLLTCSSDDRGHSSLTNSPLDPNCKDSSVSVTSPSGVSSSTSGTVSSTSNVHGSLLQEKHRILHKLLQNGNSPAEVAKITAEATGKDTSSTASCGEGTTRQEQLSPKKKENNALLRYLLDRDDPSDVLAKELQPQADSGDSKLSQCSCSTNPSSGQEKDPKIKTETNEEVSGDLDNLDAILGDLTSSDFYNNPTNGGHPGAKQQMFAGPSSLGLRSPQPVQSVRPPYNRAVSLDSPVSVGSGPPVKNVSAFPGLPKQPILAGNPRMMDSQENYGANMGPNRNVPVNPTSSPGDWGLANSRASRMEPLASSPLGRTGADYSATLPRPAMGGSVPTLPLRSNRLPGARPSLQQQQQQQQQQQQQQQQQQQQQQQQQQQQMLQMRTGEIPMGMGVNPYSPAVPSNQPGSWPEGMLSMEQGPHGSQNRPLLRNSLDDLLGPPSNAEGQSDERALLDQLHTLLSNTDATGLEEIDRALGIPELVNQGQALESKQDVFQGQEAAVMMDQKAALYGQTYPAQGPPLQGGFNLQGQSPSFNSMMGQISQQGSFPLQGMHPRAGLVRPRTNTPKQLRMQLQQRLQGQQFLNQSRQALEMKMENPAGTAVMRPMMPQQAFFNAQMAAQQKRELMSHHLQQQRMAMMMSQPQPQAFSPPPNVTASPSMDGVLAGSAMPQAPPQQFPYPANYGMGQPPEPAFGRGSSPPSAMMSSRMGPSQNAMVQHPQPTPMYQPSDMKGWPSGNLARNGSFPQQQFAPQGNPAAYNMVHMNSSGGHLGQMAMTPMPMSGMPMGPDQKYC
CHOP UPR activ: activators of apoptotic arm of unfolded protein response (CHOP). CHO-CHOP luciferase reporter, UPR activation, luminescence; percent of tunicamycin response over DMSO baseline. activation, % at 10 µM. hit rate 0.34% among 330,000. AID 449763;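 active = at 10 µM dose, activation of 40% or more, normalized to positive control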;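 note: 100% = tunicamycin at 10 µg/mL and 0% = DMSO alone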
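Test system: CHO-CHOP cells, stable luciferase reporter of PERK-eIF2a-CHOP signalling | Quantity: 500 CHO-CHOP cells per well | Buffer or medium: F12 plus 10% serum | Compound dosing: 10 µM single point, 0.5% DMSO | Schedule: 6 h compound treatment, 37 °C | Signal: Luciferase luminescence | Control set: Tunicamycin high control, DMSO low control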
CHOP inh: blocks CHOP induction under ER stress | hit rate 3.8% among 220,000 | CHO-K1 CHOP-promoter luciferase, tunicamycin-induced, 15-18 h | AID 2732 | inhibition, % at 10 µM;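 active = compounds that reduced the stress-induced luciferase reporter signal by more than about 70% of percent inhibition, limit read from the data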;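 note: 0% = tunicamycin plus vehicle and 100% = wells without tunicamycin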
Beta2AR agonist: activates human beta-2 adrenergic receptor causing internalization; response, % (concentration not given with the values); Am2.2-beta2AR cells, FAP receptor internalization, flow cytometry; P07550; hit rate 0.43% among 340,000; AID 504454;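 active = response above a set limit, near 3 SD of response in nonfluorescent compounds, cut at about 42% in these data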
The depositor's hits bear a star; . = no result given.

SMILES	Dynein cargo inh	UPR XBP1 act	pCIP destab	CHOP UPR activ	CHOP inh	Beta2AR agonist
Cc1ccc(Cn2ccc(-c3cnc(-c4ccccc4)s3)n2)cc1	-0.91	-2	5	8	87*	2
COc1ccc(C(=O)NNC(=O)c2ccc(C(C)(C)C)cc2)cc1	-0.27	0	-5	-2	84*	1
COc1ccc2c(c1)c1ncn(CCN3CCNCC3)c(=O)c1n2C	0.0072	-2	-2	-1	74*	1
Cc1ccc(NC(=O)C(OC(=O)c2ccc(F)cc2)c2ccccc2)cc1Cl (stereo unspecified)	-1.2	.	-2	.	73*	2
COc1cccc(-n2nnnc2SCC(=O)Nc2nc3c(s2)CCCC3)c1	-0.73	11	-5	0	9	-4
O=C(CSc1ncc(-c2ccc(F)cc2)n1Cc1ccco1)Nc1nccs1	0.24	-2	0	1	17	-21
CC(/C=N/N1CCN(c2ccccn2)CC1)=C\c1ccccc1	0.74	0	-13	8	44	-4
Cc1ccc(C(=O)OCC(=O)Nc2ccccc2)cc1NC(=O)c1ccco1	-0.1	1	-15	5	1	11
COc1ccc(NC(=O)C(C)Sc2nnc(C3CC3)n2C2CC2)cc1 (stereo unspecified)	.	-3	.	-1	.	-8
Cc1cc(C)c(NC(=O)CN2C(=O)NC3(CCCCC3)C2=O)c(Cl)c1	-0.9	1	-10	-1	71*	-10
CCC(C)(C)c1ccc(OCCCC[n+]2ccccc2)c(C(C)(C)CC)c1	-3.7*	0	-4	0	-3	7
O=C(Nc1ccccc1)Nc1nnc(CSCc2ccccc2Cl)s1	0.4	-2	4	0	90*	0
C=CCn1c(SCC(=O)NC(=O)NCc2ccco2)nc2sc(CC)cc2c1=O	-0.56	-2	8	0	83*	-7
Cn1ncc2c(NNC(=O)c3ccc(Cl)cc3Cl)ncnc21	-0.064	0	-2	0	-10	-10
COC(=O)c1cc(Br)ccc1OC(=O)c1cccnc1	-0.21	-2	-6	0	19	3
Cc1cc(NC2CCCCC2)nc(-c2ccccc2O)n1	-1.2	4	-6	1	87*	1
Cc1ccc2nc(-c3ccccc3)cc(C(=O)N3CCN(c4ccccc4O)CC3)c2c1	.	-4	.	2	.	9
CCC(=O)Nc1ccc(NC(=S)NC(=O)/C=C/c2ccccc2)cc1	1.4	-3	3	1	92*	-21
O=c1oc2ccccc2c(O)c1/C=C1\C=Nc2ccccc21	-0.37	-3	-4	1	-2	48*
CC(=O)N1CCOc2ccc(S(=O)(=O)N3CCC(C(=O)NCc4ccc(C)cc4)CC3)cc21	.	-2	2	-2	.	-2
CCNc1nc(N)nc(-c2cc(Cl)ccc2O)n1	0.073	-1	-9	5	70	5
CCN1CN(Cc2ccco2)CNC1=S	0.44	0	6	0	-6	48*
CCCCCCC(=O)Cc1cc(OC)c(OC)cc1C=C(C(=O)OCC)C(=O)OCC	-4.3*	.	-14	.	-2	.
CC1(C)Cc2c(cnn2-c2ccccc2)C(=O)/C1=N\NC(=O)c1ccccc1N	-1	11	-7	6	48	2
CCOC(=O)c1sc(NC(=O)CSc2nnnn2-c2ccc(C)c(C)c2)nc1C	0.74	0	-1	-1	93*	-1
SMILES	Dynein cargo inh	UPR XBP1 act	pCIP destab	CHOP UPR activ	CHOP inh	Beta2AR agonist
O=c1[nH]c2ccccc2n1CCCSc1cnc2ccccc2n1	2	1	-2	-2	78*	-16
Cc1ccc(C(C)C)cc1OCCn1cncn1	.	-2	5	3	.	-3
COc1cc(/C=N\Nc2ccc([N+](=O)[O-])cc2)ccc1OCC(=O)Nc1ccc(C)c(C)c1	2.5	.	-34	.	78*	-47
CCc1ccc(N2C(=O)C3C4CCC(C4=C(C)C)C3C2=O)cc1 (stereo unspecified)	-0.35	-1	-1	2	50	1
COc1ccc(NC(=O)NNC(=O)C(C)Oc2ccc3ccccc3c2)cc1 (stereo unspecified)	.	-3	-7	1	.	3
CCNc1nc(SCCOc2ccc(C)cc2)nc(N(C)C)n1	-0.19	2	0	-1	53	-2
C/C(CC(=O)Nc1ccc2c(c1)OCCO2)=N\NC(=O)c1ccccc1F	.	-1	-5	0	.	45*
CC(/C=N/NC(=O)c1cc(-c2ccc(C)o2)[nH]n1)=C\c1ccccc1	0.64	-1	2	-2	94*	-3
O=[N+]([O-])c1nn(-c2ccc3c(c2)OCCO3)n(O)c1=NC1CCCCCC1	-0.047	-2	-22	0	77*	-7
Cc1ccc(NCC(=O)N/N=C/c2ccc(-c3cccc(C(F)(F)F)c3)o2)cc1	0.34	-4	-1	0	81*	4
CS(=O)(=O)c1ccc(Cl)c(NC(=O)COC(=O)c2ccc(F)cc2Cl)c1	2.2	-2	-8	1	14	3
Cc1nn(-c2ccccc2)c(C)c1/C=C/C(=O)OCC(=O)Nc1ncc(C(F)(F)F)cc1Cl	-0.77	-1	-2	0	25	-16
COC(=O)c1cccc(-n2nnnc2SCC(=O)Nc2nc3c(s2)CCCC3)c1	1.1	-5	3	-3	88*	9
O=C1c2cccc3c(N4CCCCC4)ccc(c23)C(=O)N1CCO	-0.62	9	-314	8	-35	-46
O=S(=O)(NCCOCC(F)(F)C(F)F)c1ccc2oc3ccccc3c2c1	-0.34	-2	-4	-2	85*	-19
COc1ccc(S(=O)(=O)N2CCCC2CNC(=O)C(=O)NCc2ccccc2Cl)cc1 (stereo unspecified)	.	-3	.	-1	.	-16
COc1ccccc1-n1nnnc1SCC(=O)NCC1CCCO1 (stereo unspecified)	.	-2	.	0	.	0
CCOC(=O)C1=C(c2ccccc2)NC(SCC(=O)Nc2ccc(C)cc2)=C(C#N)C1c1ccco1 (stereo unspecified)	-0.61	0	10	4	94*	-5
Cc1cc(Nc2ccccc2Cl)nc(-c2ccccc2O)n1	.	-6	4	-1	.	6
CC/C(=N/OC(=O)c1cccc(C)c1)C(=O)c1cccs1	-0.63	-5	-8	1	75*	0
Cc1ccc(NC(=O)CCSc2nnnn2-c2ccc3c(c2)OCO3)cc1C	-0.8	0	-13	-1	73*	5
CCOC(=O)c1c(NC(=S)NC(=O)c2ccc(Cn3cc(Cl)cn3)o2)sc2c1CCC(C)C2 (stereo unspecified)	-0.15	13	-9	8	77*	-6
CCn1ncc(S(=O)(=O)NCc2ccccc2Cl)c1C	.	-2	-2	-1	.	-5
